Screening results: PubChem, several laboratories
The list is not random: actives were taken first. Their share in the collection is about 1.9%.
NTR1 agonist: NTR1 (human) agonism. activation, % at 20 µM. NTR1-U2OS beta-arrestin-GFP spot imaging, agonist mode. 0.17% of 330,000 active. P30989;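 active = activation at or above 40% of the spot to cytoplasm intensity ratio, with at least 20 cells analyzed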;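 note: 0% = DMSO without peptide and 100% = 100 nM NTR1 peptide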
TLR9-MyD88 block: blocks human TLR9 binding to MyD88; Q9NR96+Q99836; 0.21% of 340,000 active; AID 504734; inhibition, % at 4.98 µM; CHO BLA complementation TLR9-MyD88, CCF4 FRET ratio;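 active = inhibition above the mean over all tested compounds plus 3 SD, cut at about 21% in these data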;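 note: 0% = DMSO only wells and 100% = clavulanate BLA inhibitor control wells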
NOD2 RIPK2 PPI: blocks binding of human NOD2 to RIPK2 | O43353 | 0.38% of 360,000 active | inhibition, % at 4.98 µM | CHO BLA complementation NOD2-RIPK2, CCF4 ratio; in the data active = inhibition above about 21%;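 note: 0% = vehicle only and 100% = reference blocker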
TLR4-MyD88 BLA: blocks binding of human TLR4 to MyD88; O00206+Q99836; HeLa CL3-4 TLR4/MyD88 BLA complementation, FRET ratio; inhibition, % at 8.4 µM; 0.18% of 200,000 active; AID 861; in the data active = inhibition above about 25%;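 note: 0% = vehicle and 100% = reference inhibitor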
MC4R antag cAMP: human MC4R antagonism in cAMP assay. P32245. 0.48% of 360,000 active. inhibition, % at 6.5 µM. MC4R-expressing cells, MTII-stimulated cAMP, LANCE TR-FRET;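 active = inhibition above its plate's cutoff, the mean of tested wells on that plate plus 3 SD, cut at about 29% in these data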;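 note: 0% = Melanotan II alone and 100% = Melanotan II plus saturating MCL0020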
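Test system: U2OS cells stably expressing human melanocortin 4 receptor (MC4R); also added: Melanotan II challenge; compound: 6.5 µM single dose; timing: 30-min compound preincubation, 1-h Melanotan II challenge, 1-h detection, room temperature; signal: Eu-cAMP/anti-cAMP TR-FRET, emission 671 nm; repeats: one well per compound, no replicates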
MC4R ag barr: agonists of human melanocortin 4 receptor (MC4R) beta-arrestin. P32245. U2OS MC4R beta-arrestin complementation, luminescence; percent of melanotan II response, DMSO zero. activation, % at 8.9 µM. 0.98% of 360,000 active;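 active = activation above a per-plate cutoff, the mean activation of sample wells on that plate plus 3 SD, cut at about 8% in these data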
cAMP nonselect: nonselective cAMP signaling inhibitor, MC4R antagonist counter-screen; shares compounds with MC4R antag cAMP; parental U2OS, forskolin cAMP, LANCE TR-FRET; inhibition, % at 6.5 µM; 26% of 1,600 active;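 active = mean inhibition over triplicates above the low-control well mean plus 3 SD, set per campaign, cut at about 13% in these data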;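 note: signal is single emission at 671 nm which falls as cellular cAMP rises; 0% = forskolin-stimulated wells and 100% = buffer without forskolin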
MC4R cAMP antag: human MC4R cAMP antagonism confirmation; shares compounds with MC4R antag cAMP; MC4R-expressing cells, MTII-stimulated cAMP, TR-FRET; inhibition, % at 6.5 µM; 27% of 1,600 active; AID 602195; in the data active = inhibition above about 29%;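 note: 0% = agonist stimulated wells alone and 100% = agonist stimulated wells plus saturating reference antagonist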
An asterisk follows results filed as active.

Results for Cc1ccc2c(c1)CCCN2C(=O)c1ccncc1 ?
NTR1 agonist: 1; TLR9-MyD88 block: -4; NOD2 RIPK2 PPI: -7; TLR4-MyD88 BLA: 3; MC4R antag cAMP: 29*; MC4R ag barr: 1; cAMP nonselect: -5; MC4R cAMP antag: 4

What do the screens show for `O=C1c2ccccc2C(=O)N1CC1CCCO1` (stereo not drawn)?
NTR1 agonist: -1; TLR9-MyD88 block: -4; NOD2 RIPK2 PPI: -4; TLR4-MyD88 BLA: -6; MC4R antag cAMP: 3; MC4R ag barr: -1

How did COc1ccccc1CN(C)C(=O)c1ccc(COc2ccccc2)cc1 do in these assays?
NTR1 agonist: 0; TLR9-MyD88 block: -16; NOD2 RIPK2 PPI: 0; MC4R antag cAMP: 31*; MC4R ag barr: 1; cAMP nonselect: 5; MC4R cAMP antag: -2

What do the screens show for `CCOC(=O)Cc1csc(NC(=O)CCN2C(=O)c3cccc([N+](=O)[O-])c3C2=O)n1`?
NTR1 agonist: -1; TLR9-MyD88 block: -5; NOD2 RIPK2 PPI: 1; MC4R antag cAMP: 44*; MC4R ag barr: 1; cAMP nonselect: 8; MC4R cAMP antag: 10

What do the screens show for `COc1ccc(C(NC(=O)N2CC(C)OC(C)C2)C(Cl)(Cl)Cl)cc1F` (stereo not drawn)?
NTR1 agonist: -2; TLR9-MyD88 block: -2; NOD2 RIPK2 PPI: 1; TLR4-MyD88 BLA: -11; MC4R antag cAMP: -5; MC4R ag barr: -1

Results for O=C(NCc1ccccc1)[C@@H]1CCCN1C(=O)[C@@H]1CCCN1C(=O)c1cccs1 ?
NOD2 RIPK2 PPI: -10

How did NC(=S)Nc1cccc(F)c1 do in these assays?
NTR1 agonist: 2; TLR9-MyD88 block: 1; NOD2 RIPK2 PPI: 5; MC4R antag cAMP: 29*; MC4R ag barr: 1; cAMP nonselect: -3; MC4R cAMP antag: -4

How did N#Cc1ccccc1S(=O)(=O)N1CCN(C(=O)[C@H](Cc2ccccc2)NC(=O)c2ccco2)CC1 do in these assays?
NTR1 agonist: -1; TLR9-MyD88 block: 3; NOD2 RIPK2 PPI: -11; MC4R antag cAMP: -2; MC4R ag barr: -2

Results for CC(C)[C@H](NC(=O)[C@H]1N2C(=O)c3ccccc3C2SC1(C)C)C(=O)NCc1ccco1 (stereo partly drawn) ?
NTR1 agonist: 0; TLR9-MyD88 block: -4; NOD2 RIPK2 PPI: -4; MC4R antag cAMP: 0; MC4R ag barr: -2

What do the screens show for `O=c1c(=Nc2ccccc2O)c(=O)c2ccccc12`?
NTR1 agonist: 0; TLR9-MyD88 block: -4; NOD2 RIPK2 PPI: -1; TLR4-MyD88 BLA: -16; MC4R antag cAMP: 34*; MC4R ag barr: -2; cAMP nonselect: 4; MC4R cAMP antag: -1

Results for CC(=O)Oc1ccc2nc(-c3ccco3)oc(=O)c2c1 ?
NTR1 agonist: 2; TLR9-MyD88 block: 3; NOD2 RIPK2 PPI: -3; MC4R antag cAMP: 34*; MC4R ag barr: 0; cAMP nonselect: 13; MC4R cAMP antag: 39*

Results for CCOC(=O)Cc1ccc(Nc2nc(NC)nc3ccsc23)cc1 ?
NOD2 RIPK2 PPI: -1; MC4R antag cAMP: -12; MC4R ag barr: -1

What do the screens show for `COc1cc(-c2nc3ccc4ccccc4c3c3c2CCC3)cc(OC)c1OC`?
NTR1 agonist: 8; TLR9-MyD88 block: -1; NOD2 RIPK2 PPI: -6; TLR4-MyD88 BLA: 7; MC4R antag cAMP: 32*; MC4R ag barr: 0; cAMP nonselect: -1; MC4R cAMP antag: 31*

Results for CC(C)C[C@H](NC(=O)c1[nH]cnc1C(=O)Nc1ccc(CNC(=O)OC(C)(C)C)cc1)C(=O)OCc1ccccc1 ?
NTR1 agonist: 18; TLR9-MyD88 block: 7; NOD2 RIPK2 PPI: 0; MC4R antag cAMP: 61*; MC4R ag barr: 4; cAMP nonselect: 18*; MC4R cAMP antag: 37*

Results for O=C(Nc1ccccc1Cl)c1c(F)c(F)c(F)c(F)c1F ?
NTR1 agonist: 4; TLR9-MyD88 block: 4; NOD2 RIPK2 PPI: 5; TLR4-MyD88 BLA: 13; MC4R antag cAMP: 37*; MC4R ag barr: 2; cAMP nonselect: 49*; MC4R cAMP antag: 77*

What do the screens show for `CC1CCC2(CC1)NC(=O)N(CC(=O)NCc1ccc(Cl)cc1)C2=O` (stereo not drawn)?
NTR1 agonist: 2; TLR9-MyD88 block: -13; NOD2 RIPK2 PPI: -13; MC4R antag cAMP: 5; MC4R ag barr: 0

What do the screens show for `COc1ccc(C(=O)OCCN=C2NS(=O)(=O)c3ccccc32)cc1OC`?
NTR1 agonist: 0; TLR9-MyD88 block: -5; NOD2 RIPK2 PPI: -12; TLR4-MyD88 BLA: 4; MC4R antag cAMP: 30*; MC4R ag barr: 2; cAMP nonselect: -1; MC4R cAMP antag: -10

What do the screens show for `CC(C)Cn1c(N)c(C(=O)COC(=O)c2ccc([N+](=O)[O-])o2)c(=O)n(C)c1=O`?
NTR1 agonist: 3; TLR9-MyD88 block: -1; NOD2 RIPK2 PPI: 6; TLR4-MyD88 BLA: -3; MC4R antag cAMP: 35*; MC4R ag barr: -2; cAMP nonselect: 10; MC4R cAMP antag: 19

How did CCOP(=O)(OCC)C(NC(=O)Nc1cccc(Cl)c1)c1ccccc1 (stereo not drawn) do in these assays?
NTR1 agonist: -2; TLR9-MyD88 block: -4; NOD2 RIPK2 PPI: -2; TLR4-MyD88 BLA: -13; MC4R antag cAMP: 30*; MC4R ag barr: 1; cAMP nonselect: -1; MC4R cAMP antag: 16

How did CCN(CC)S(=O)(=O)c1ccc(N2CCOCC2)c(NC(=O)COc2ccccc2C)c1 do in these assays?
NTR1 agonist: 0; TLR9-MyD88 block: 0; NOD2 RIPK2 PPI: 6; MC4R antag cAMP: 3; MC4R ag barr: 0

How did COc1ccc2c(c1)CCC1(C)CC(=O)C(Br)=C21 (stereo not drawn) do in these assays?
TLR9-MyD88 block: 6; NOD2 RIPK2 PPI: -4; MC4R antag cAMP: 40*; MC4R ag barr: 0; cAMP nonselect: 34*; MC4R cAMP antag: 53*

Results for COc1ccc(NC(=O)c2cc(-c3ccc(F)cc3OC)n[nH]2)c(OC)c1 ?
NOD2 RIPK2 PPI: -12; MC4R antag cAMP: 30*; MC4R ag barr: 1; cAMP nonselect: 4; MC4R cAMP antag: 4

Results for Cc1cc(-c2ccc([N+](=O)[O-])cc2)nc2ccccc12 ?
NTR1 agonist: 2; TLR9-MyD88 block: 7; NOD2 RIPK2 PPI: 16; TLR4-MyD88 BLA: -8; MC4R antag cAMP: 0; MC4R ag barr: -3
